Data taken from ChEMBL document CHEMBL1255471, “Effects of inoculum, pH, and cations on the in vitro activity of fidaxomicin (OPT-80, PAR-101) against Clostridium difficile” (2010).
Converted amounts (≈) assume the structure as drawn.

Tests used:
Format in all cases: functional
Clostridioides difficile [1] = test: Antibacterial activity against Clostridium difficile ATCC 700057 in presence of 33 mg/L of calcium ion by CLSI agar dilution method
Clostridioides difficile [2] = test: Antibacterial activity against Clostridium difficile ATCC 9689 in presence of 33 mg/L of calcium ion by CLSI agar dilution method
Clostridioides difficile [3] = test: Antibacterial activity against Clostridium difficile ATCC 700057 in presence of 21 mg/L of magnesium ion by CLSI agar dilution method
Clostridioides difficile [4] = test: Antibacterial activity against Clostridium difficile ATCC 9689 in presence of 21 mg/L of magnesium ion by CLSI agar dilution method
Clostridioides difficile [5] = test: Ratio of MIC for Clostridium difficile ATCC 700057 at pH 6 to MIC for Clostridium difficile ATCC 700057 at pH 7.5 by broth microdilution method
Summary of the method: (§1)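 Broth microdilution in brucella broth buffered at 10 or 100 mM with NaH2PO4·H2O (pH 7.0), MOPS (pH 8.0) or TAPS (pH 9.0), pH set in ambient air. Final anaerobic pH ranges were 6–7.6 (10 mM) and 6–8.1 (100 mM). Plates were equilibrated anaerobically for at least 3 h before inoculation. Data were pooled from three experiments, and ratios were taken between MICs at the two pH values.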

Clostridioides difficile [6] = test: Ratio of MIC for Clostridium difficile ATCC 700057 at pH 6 to MIC for Clostridium difficile ATCC 700057 at pH 8.1 by broth microdilution method; summary of the method: as §1
Clostridioides difficile [7] = test: Ratio of MIC for Clostridium difficile ATCC 9689 at pH 6 to MIC for Clostridium difficile ATCC 9689 at pH 7.5 by broth microdilution method; summary of the method: as §1
Clostridioides difficile [8] = test: Ratio of MIC for Clostridium difficile ATCC 9689 at pH 6 to MIC for Clostridium difficile ATCC 9689 at pH 8.1 by broth microdilution method; summary of the method: as §1
Clostridioides difficile [9] = test: Antibacterial activity against Clostridium difficile ATCC 9689 by CLSI agar dilution method using 10^5 to 10^8 CFU/ml inoculum
Summary of the method: (§2)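 CLSI agar dilution in a glove box (10% H2, 5% CO2, 85% N2). A ~10^8 CFU/ml suspension was serially diluted 10-fold to 10^5–10^8 CFU/ml and 2 μl was spotted (10^2–10^5 CFU/spot). Runs were done at least in duplicate; the mode was reported, or the higher value when replicates split evenly.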

Clostridioides difficile [10] = test: Antibacterial activity against Clostridium difficile ATCC 700057 by CLSI agar dilution method using 10^5 to 10^8 CFU/ml inoculum; summary of the method: as §2
Clostridioides difficile [11] = test: Antibacterial activity against Clostridium difficile ATCC 700057 in presence of 45 mg/L of calcium ion by CLSI agar dilution method
Clostridioides difficile [12] = test: Antibacterial activity against Clostridium difficile ATCC 700057 in presence of 75 mg/L of calcium ion by CLSI agar dilution method
Clostridioides difficile [13] = test: Antibacterial activity against Clostridium difficile ATCC 9689 in presence of 45 mg/L of calcium ion by CLSI agar dilution method
Clostridioides difficile [14] = test: Antibacterial activity against Clostridium difficile ATCC 9689 in presence of 75 mg/L of calcium ion by CLSI agar dilution method
Clostridioides difficile [15] = test: Antibacterial activity against Clostridium difficile ATCC 700057 in presence of 30 mg/L of magnesium ion by CLSI agar dilution method
Clostridioides difficile [16] = test: Antibacterial activity against Clostridium difficile ATCC 700057 in presence of 57 mg/L of magnesium ion by CLSI agar dilution method
Clostridioides difficile [17] = test: Antibacterial activity against Clostridium difficile ATCC 9689 in presence of 30 mg/L of magnesium ion by CLSI agar dilution method
Clostridioides difficile [18] = test: Antibacterial activity against Clostridium difficile ATCC 9689 in presence of 57 mg/L of magnesium ion by CLSI agar dilution method
Clostridioides difficile [19] = test: Ratio of MIC for Clostridium difficile ATCC 700057 at pH 6.2 to MIC for Clostridium difficile ATCC 700057 at pH 7.9 by CLSI agar dilution method
Summary of the method: (§3)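 Agar dilution MICs were measured over anaerobic pH 6.2–8.0. Media were buffered with 100 mM NaH2PO4 (pH 7) or TAPS (pH 8) and set in ambient air above the target pH. After 3 h equilibration in the chamber (5% CO2), anaerobic pH was checked with a flat-bottomed probe. The pH 8.0 run was repeated, and ratios were taken between MICs at the two pH values.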

Clostridioides difficile [20] = test: Ratio of MIC for Clostridium difficile ATCC 9689 at pH 6.2 to MIC for Clostridium difficile ATCC 9689 at pH 7.9 by CLSI agar dilution method; summary of the method: as §3
Clostridioides difficile [21] = test: Ratio of MIC for Clostridium difficile ATCC 700057 at pH 7 to MIC for Clostridium difficile ATCC 700057 at pH 7.9 by CLSI agar dilution method; summary of the method: as §3
Clostridioides difficile [22] = test: Ratio of MIC for Clostridium difficile ATCC 9689 at pH 7 to MIC for Clostridium difficile ATCC 9689 at pH 7.9 by CLSI agar dilution method; summary of the method: as §3

CN[C@H](CC(C)C)C(=O)N[C@H]1C(=O)N[C@@H](CC(N)=O)C(=O)N[C@H]2C(=O)N[C@H]3C(=O)N[C@H](C(=O)N[C@H](C(=O)O)c4cc(O)cc(O)c4-c4cc3ccc4O)[C@H](O)c3ccc(c(Cl)c3)Oc3cc2cc(c3O[C@@H]2O[C@H](CO)[C@@H](O)[C@H](O)[C@H]2O[C@H]2C[C@](C)(N)[C@H](O)[C@H](C)O2)Oc2ccc(cc2Cl)[C@H]1O [VANCOMYCIN]
MIC (Clostridioides difficile [1]): 1 µg/mL | MIC (Clostridioides difficile [2]): 1 µg/mL | MIC (Clostridioides difficile [3]): 1 µg/mL | MIC (Clostridioides difficile [4]): 1 µg/mL | Ratio (Clostridioides difficile [5]): 8 | Ratio (Clostridioides difficile [6]): 16 | Ratio (Clostridioides difficile [7]): 8 | Ratio (Clostridioides difficile [8]): 16

CCc1c(Cl)c(O)c(Cl)c(O)c1C(=O)O[C@H]1[C@H](O)[C@H](OC)[C@H](OC/C2=C\C=C\C[C@H](O)/C(C)=C/[C@H](CC)[C@@H](O[C@@H]3OC(C)(C)[C@@H](OC(=O)C(C)C)[C@H](O)[C@@H]3O)/C(C)=C/C(C)=C/C[C@@H]([C@@H](C)O)OC2=O)O[C@@H]1C [FIDAXOMICIN]
MIC (Clostridioides difficile [9]): 0.063 µg/mL (≈ 0.0595 µM) | MIC (Clostridioides difficile [10]): 0.125 µg/mL (≈ 0.118 µM) | MIC (Clostridioides difficile [1]): 0.125 µg/mL | MIC (Clostridioides difficile [11]): 0.125 µg/mL | MIC (Clostridioides difficile [12]): 0.125 µg/mL | MIC (Clostridioides difficile [2]): 0.063 µg/mL | MIC (Clostridioides difficile [13]): 0.063 µg/mL | MIC (Clostridioides difficile [14]): 0.063 µg/mL | MIC (Clostridioides difficile [3]): 0.125 µg/mL | MIC (Clostridioides difficile [15]): 0.125 µg/mL | MIC (Clostridioides difficile [16]): 0.125 µg/mL | MIC (Clostridioides difficile [4]): 0.063 µg/mL | MIC (Clostridioides difficile [17]): 0.063 µg/mL | MIC (Clostridioides difficile [18]): 0.063 µg/mL | Ratio (Clostridioides difficile [19]): 8 | Ratio (Clostridioides difficile [20]): 8 | Ratio (Clostridioides difficile [21]): 8 | Ratio (Clostridioides difficile [22]): 8 | Ratio (Clostridioides difficile [5]): 8 | Ratio (Clostridioides difficile [6]): 16 | Ratio (Clostridioides difficile [7]): 8 | Ratio (Clostridioides difficile [8]): 16
